SR-BI DiI inh: mouse SR-BI HDL lipid transfer inhibition. ldlA[mSR-BI] CHO cells, DiI-HDL uptake fluorescence, 3 h. inhibition, % at 12.5 µM. 0.96% of 320,000 active. AID 488896;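 active = mean replicate inhibition of at least 70% and a set share of replicates each scoring 70 or more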;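 also: 0% = median of neutral control wells and 100% = median of positive control wells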
Target sequence (Q61009 whole entry, looked up): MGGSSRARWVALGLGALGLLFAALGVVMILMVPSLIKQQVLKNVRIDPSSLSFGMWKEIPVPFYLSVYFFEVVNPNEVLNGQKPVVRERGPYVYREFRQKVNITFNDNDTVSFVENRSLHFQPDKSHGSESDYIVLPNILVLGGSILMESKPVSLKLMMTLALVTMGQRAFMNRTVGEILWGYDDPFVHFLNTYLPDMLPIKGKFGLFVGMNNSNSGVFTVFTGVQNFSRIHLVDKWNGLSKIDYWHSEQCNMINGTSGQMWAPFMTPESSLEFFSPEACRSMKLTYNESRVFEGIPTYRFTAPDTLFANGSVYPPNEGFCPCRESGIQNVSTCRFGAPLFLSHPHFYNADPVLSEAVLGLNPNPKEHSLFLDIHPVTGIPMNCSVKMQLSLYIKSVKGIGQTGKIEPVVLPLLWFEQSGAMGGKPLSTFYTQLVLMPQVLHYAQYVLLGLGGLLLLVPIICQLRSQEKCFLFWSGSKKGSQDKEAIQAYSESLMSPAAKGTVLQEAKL
Vif imaging: blocks HIV Vif function; HEK293T cells, Vif self-association by quenched fluorescence, imaging, 24 h; inhibition, % at 7.49 µM; 0.35% of 340,000 active; in the data active = inhibition above about 50%, passing the limit was not always enough
SR-BI DiI-HDL act: SR-BI HDL lipid transfer activation. 0.096% of 320,000 active. activation, % at 12.5 µM. AID 504775. CHO ldlA[mSR-BI] cells, DiI-HDL uptake fluorescence, 3 h; 100 = double the neutral-control signal;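 active = mean replicate activation of at least 60% and every replicate at or above 60%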;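 also: 0% = median plate neutral-control signal and 100% = twice that signal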
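material = CHO ldlA[mSR-BI] cells | medium = Ham's F12 with 0.5% BSA, HEPES 25 mM, pH 7.4 | reagent = fluorescent DiI-HDL, 10 µg/mL final | compound dosing = single-point compound dose | incubation = 3 h, 37 °C | measured by = bottom-read fluorescence, 550/595 nm | measure = HDL uptake via cellular fluorescence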
Statin myotox sup: protects C2C12 myotubes from simvastatin toxicity | ATP luminescence, 48 h; scaled: DMSO 0, geranylgeraniol control 100 | rescue of ATP level, % at 7.49 µM | 0.78% of 330,000 active | AID 602340;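 active = mean ATP rescue above about 67%, or every replicate alone reaching that limit, limit read from the data, passing the limit was not always enough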;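 also: myotubes were challenged with 10 µM simvastatin during compound exposure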
* marks the source's active call; other numbers are inactive results; ? = inconclusive; / = no result shown; + = active, no number. Only some compounds are listed: those with a hit (about 1.7% of all), similar ones and a draw of the others.

SMILES	SR-BI DiI inh	Vif imaging	SR-BI DiI-HDL act	Statin myotox sup
CCC(=O)Nc1ccc2c(c1)OC[C@H](C)N(CCc1ccccc1)C[C@@H](C)[C@H](OC)CN(C)C2=O	/	/	/	17
COc1cccc(CNC(=O)CSc2nnc3c(n2)[nH]c2ccc(F)cc23)c1	-34	16	34	-39
C[C@@H]1CN([C@@H](C)CO)S(=O)(=O)c2ccc(C3=CCCC3)cc2O[C@H]1CN(C)C(=O)CN(C)C	/	/	/	0
O=C(N/N=C/c1cccc([N+](=O)[O-])c1)c1cccc2cc[nH]c12	26	10	-26	/
COCC(=O)N(C)C[C@H]1Oc2cc(-c3ccncc3)ccc2S(=O)(=O)N([C@@H](C)CO)C[C@H]1C	/	/	/	-1
C[C@H]1CN([C@@H](C)CO)C(=O)c2cccc(NC(=O)C3CC3)c2O[C@H]1CN(C)CC1CC1	/	/	/	-3
O=C(NNC(=O)c1cc2ccccc2cc1O)c1cccs1	115*	12	-115	/
CC1(C)CC(=O)C(C=NCCN2CCN(C(=S)Nc3ccc(F)cc3)CC2)=C(O)C1	17	4	-17	65*
COc1ccc(C)cc1NC(=O)CCCNC(=O)Cn1cnc2sc(C)c(C)c2c1=O	78*	-9	-78	40
O=C(NCCCN1CCOCC1)c1ccc(S(=O)(=O)Nc2ccccc2)cc1	-14	-19	14	-9
O=C(CCN1CCCCC1)N[C@H]1CC[C@@H](CCNC(=O)c2cc(Cl)cc(Cl)c2)O[C@@H]1CO	/	/	/	1
CCOC(=O)N1CCN(C(=O)c2ccc3c(c2)N(C)C(=O)/C(=C\c2ccc(OCC)c(OC)c2)S3)CC1	56	-13	-56	-33
CO[C@@H]1CC[C@H]2CCN(C)C(=O)[C@H](C)N(C)C(=O)c3cc(C#N)ccc3OC[C@H]1O2	/	/	/	8
C[C@H](CO)N1C[C@H](C)[C@@H](CN(C)Cc2ccc(-c3ccccc3)cc2)Oc2ccc(NC(=O)Cn3cnnn3)cc2CC1=O	/	/	/	89*
CCCNC(=O)Nc1ccc2c(c1)C(=O)N(C)C[C@@H](OC)[C@@H](C)CN(C(=O)C1CCOCC1)[C@@H](C)CO2	/	/	/	6
Cc1[nH]c2ccccc2c1/C=N/Nc1nc(Nc2ccccc2)nc(N2CCOCC2)n1	130*	-2	-130	/
C[C@@H]1CN([C@@H](C)CO)C(=O)c2cc(C#CC3CC3)cnc2O[C@H]1CN(C)C(=O)Nc1ccccc1	/	/	/	1
CCCNC(=O)N1C[C@@H](C)[C@@H](OC)CN(C)C(=O)c2cc(NC(=O)CC)ccc2OC[C@H]1C	/	/	/	-6
COc1cc(NC(=O)c2ccc(C)cc2C)ccc1NC(=O)c1cccs1	84*	?	-84	-15
COc1cc(OC)cc(-c2nnc(SCC(=O)N3CCCc4ccccc43)o2)c1	18	-6	-18	108*
CCSC1=N/C(=C\c2ccc3c(c2)OCO3)C(=O)S1	-19	4	19	97*
C[C@@H]1CN([C@H](C)CO)C(=O)c2c(c3ccccc3n2C)-c2ccccc2CO[C@@H]1CN(C)C(=O)Nc1ccccc1C(F)(F)F	/	53*	/	12
COC(=O)c1c(-c2ccc(N(C)C)cc2)sc2ccc(OC)cc12	79*	0	-79	8
CN(C)S(=O)(=O)c1cccc(NC(=O)/C=C/c2ccccc2[N+](=O)[O-])c1	75*	-3	-75	/
Cc1cccc(C(=O)Nc2cc(OCc3cccc(F)c3)c(Cl)cc2Cl)c1	51	1	-51	113*
SMILES	SR-BI DiI inh	Vif imaging	SR-BI DiI-HDL act	Statin myotox sup
CCCC(=O)Nc1ccc2c(c1)OC[C@@H](C)N(C(=O)CC)C[C@@H](C)[C@H](OC)CN(C)C2=O	/	/	/	14
CCN(CC)S(=O)(=O)c1cc(NC(=O)c2ccc(Br)s2)ccc1C	75*	-27	-75	-17
O=C(C[C@H]1CC[C@@H]2[C@H](COC[C@@H](O)CN2Cc2nccs2)O1)NCc1ccc(-c2ccccc2)cc1	/	/	/	6
CCCCCCCCC(NC(=O)c1ccc(C#N)cc1)C(=O)NCCC (configuration not stated)	2	26	-2	159*
Cc1nc(N2CCCCC2C)c2c(C)c(C(=O)Nc3cccc(C(F)(F)F)c3)sc2n1 (configuration not stated)	74*	-20	-74	/
Cc1cccc(C(=O)NNC(=O)C23CC4CC(CC(C4)C2)C3)c1O	100*	2	-100	5
O=C(CSc1nc2c(sc3ccccc32)c(=O)n1Cc1ccco1)NCC1CCCO1 (configuration not stated)	25	19	-25	95*
C[C@@H]1CCCCO[C@H](CN(C)Cc2ccc3c(c2)OCO3)[C@@H](C)CN([C@@H](C)CO)C(=O)c2cc(NC(=O)C3CCCCC3)ccc2O1	/	/	/	-85
CCCn1c(SCC(=O)c2ccc(OC)c(OC)c2)nc2c1c(=O)n(C)c(=O)n2C	5	21	-5	130*
CC(C)C(c1nnnn1CC1CCCO1)N1CCN(C2CCCC2)CC1 (configuration not stated)	-16	57*	16	/

Screening results: PubChem BioAssay, Broad Institute
